The source of these data is ChEMBL document CHEMBL3085690, “Naturally occurring antimicrobial peptide OH-CATH30 selectively regulates the innate immune response to protect against sepsis” (J Med Chem, 2013).

In assay [1] the test system is Mus musculus. As to the kind of experiment: Stimulation of innate immune response in Kunming mouse assessed as increase of neutrophils in peritoneal lavage at 10 mg/kg, ip after 5 hrs. Type of assay: functional, organism-based. Also on record: dose 10 mg/kg. In short, it runs like this: (§1)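 Female Kunming mice were given peptide ip at 10 mg/kg. At 5 h, peritoneal cells were recovered by lavage with 2 mL PBS and counted. Cells were stained with anti-F4/80-PE and GR1-FITC for 30 min at room temperature and typed by flow cytometry: neutrophils GR1+/F4/80−, resident monocytes/macrophages GR1−/F4/80+, inflammatory monocytes GR1+/F4/80+. Data are mean ± SD from three mice, unpaired t test.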

In assay [2] the test system is BMDM. As to the kind of experiment: Increase of IL-1beta protein level in mouse BMDM at 20 ug/ml after 18 hrs by ELISA. Type of assay: functional. The essentials: (§2)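 Bone marrow-derived macrophages (RPMI 1640, 10% FCS, 20% L929-conditioned medium) stimulated with peptide for 18 h. Cytokines and chemokines in culture supernatant quantified by sandwich ELISA. Mean ± SD from three independent experiments, unpaired t test.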
A general note: An ELISA detects its analyte on a solid surface through an enzyme-linked reagent.

Assay [3] deals with Mus musculus. In words: Stimulation of innate immune response in Kunming mouse assessed as increase of leukocytes in peritoneal lavage at 10 mg/kg, ip after 5 hrs. It counts as functional, organism-based. Also on record: dose 10 mg/kg. The essentials:
as §1

Assay [4] has as its system RAW264.7. As to the kind of experiment: Induction of phagocytic activity in mouse RAW264.7 cells using fluorescently labeled Escherichia coli up to 2 hrs by fluorescent assay. It counts as functional, cell-based.
The subject of assay [5] is BMDM. As to the kind of experiment: Induction of CXCL1 mRNA up-regulation in mouse BMDM at 20 ug/ml after 3 hrs by qRT-PCR analysis. It counts as functional. The essentials: (§3)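 Murine BMDMs stimulated with peptide, then target mRNA quantified by qRT-PCR. Expression normalized to GAPDH, with untreated cells set to 1.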
Assay [6] relates to Mus musculus. As to the kind of experiment: Stimulation of innate immune response in Kunming mouse assessed as protection against Escherichia coli ATCC 25922-induced mortality by measuring survival rate at 10 mg/kg, ip administered 24 hrs before bacterial infection measured up to 7 days. It counts as functional, organism-based. Also on record: dose 10 mg/kg. The essentials: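 Female Kunming mice were challenged ip with E. coli 25922 at 2.5 × 10^8 CFU/mouse (n = 10). Peptide at 10 mg/kg in sterile saline was given ip at −24 h or +3 h relative to inoculation. Mice were monitored every 6 h and mortality was recorded for up to 7 days, with humane end points. Survival curves were compared by log-rank test.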

Assay [7] has as its system Mus musculus. In words: Stimulation of innate immune response in Kunming mouse infected with Pseudomonas aeruginosa ATCC 27853 assessed as effect on CXCL2 production in peritoneal lavage at 10 mg/kg, ip after 3 hrs by ELISA. It counts as functional, organism-based. Also noted: dose 10 mg/kg. The essentials: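 Mice were pretreated ip with peptide at 10 mg/kg 5 h before ip challenge with P. aeruginosa 27853 at 8 × 10^7 CFU/mouse. CCL2 and CXCL2 were measured in peritoneal lavage collected 3 h after inoculation. TNF-α and IL-6 were measured in serum collected 5 h after inoculation. All were read by ELISA; data are mean ± SD from four mice, unpaired t test.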

For assay [8], the system named is Mus musculus. In words: Stimulation of innate immune response in Kunming mouse infected with Staphylococcus aureus ATCC 25923 assessed as reduction of bacterial burden in peritoneal lavage by measuring survival rate at 10 mg/kg, ip administered 5 hrs before bacterial infection measured up to 7 days. It counts as functional, organism-based. Also on record: dose 10 mg/kg. The essentials: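 Peptide at 10 mg/kg ip was given 5 h before ip challenge with E. coli 25922 (2.5 × 10^8 CFU), P. aeruginosa 27853 (8 × 10^7 CFU) or S. aureus 25923 (2 × 10^8 CFU) per mouse. Viable bacteria were counted in peritoneal lavage collected in 2 mL of cold saline (n = 7, 6 and 8 respectively; unpaired t test). Survival was recorded for up to 7 days.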

Assay [9] in a line: Increase of IL-10 protein level in mouse BMDM at 10 ug/ml after 18 hrs by ELISA. It counts as functional. In short, it runs like this:
as §2

The test system of assay [10] is BMDM. As to the kind of experiment: Induction of CCL4 mRNA up-regulation in mouse BMDM at 20 ug/ml after 3 hrs by qRT-PCR analysis. It counts as functional. The essentials:
as §3

Assay [11] concerns BMDM. In words: Induction of CCL2 mRNA up-regulation in mouse BMDM at 20 ug/ml after 3 hrs by qRT-PCR analysis. Type of assay: functional. In short, it runs like this: as §3
In general terms: Quantitative PCR measures a nucleic acid by following its amplification.

For assay [12], the system named is RAW264.7. In words: Inhibition of LTA-induced TNFalpha production in mouse RAW264.7 cells 2 to 50 ug/ml after 6 hrs by ELISA. It counts as functional, cell-based.
The test system of assay [13] is Mus musculus. As to the kind of experiment: Stimulation of innate immune response in Kunming mouse assessed as protection against bacteria-induced mortality by measuring survival rate at 10 mg/kg, ip measured up to 7 days. It counts as functional, organism-based. Also noted: dose 10 mg/kg.
Assay [14] in a line: Induction of IL-10 mRNA up-regulation in mouse BMDM at 20 ug/ml after 3 hrs by qRT-PCR analysis relative to control. It counts as functional. The essentials: as §3
Assay [15] concerns BMDM. As to the kind of experiment: Increase of CXCL1 protein level in mouse BMDM at 20 ug/ml after 18 hrs by ELISA. It counts as functional. The essentials:
as §2

Molecules are shown by their SMILES. The source made the active and inactive calls. The calls are words filed in the database; no cut-off is given here. Peptide text beside a SMILES is read from it.

With `CC[C@H](C)[C@H](NC(=O)[C@@H](NC(=O)[C@H](CCCNC(=N)N)NC(=O)[C@@H]1CCCN1C(=O)[C@H](CCCCN)NC(=O)[C@H](CCCCN)NC(=O)[C@H](Cc1ccccc1)NC(=O)[C@H](Cc1ccccc1)NC(=O)[C@H](CCCCN)NC(=O)[C@H](CCCCN)NC(=O)[C@H](C)NC(=O)[C@H](CCCNC(=N)N)NC(=O)[C@H](CCCCN)NC(=O)[C@H](CCCCN)NC(=O)[C@@H](NC(=O)[C@H](CO)NC(=O)[C@H](CC(N)=O)NC(=O)[C@H](CCCCN)NC(=O)[C@H](CC(C)C)NC(=O)[C@H](CCCCN)NC(=O)[C@H](CCCCN)NC(=O)[C@H](Cc1ccccc1)NC(=O)[C@H](Cc1ccccc1)NC(=O)[C@@H](N)CCCCN)C(C)C)C(C)C)C(=O)NCC(=O)N[C@H](C(=O)N[C@@H](CO)C(=O)N[C@H](C(=O)N1CCC[C@H]1C(=O)N[C@@H](Cc1ccccc1)C(=O)O)[C@@H](C)CC)C(C)C` (H-KFFKKLKNSVKKRAKKFFKKPRVIGVSIPF-OH), the outcome in the assay on Mus musculus [1], in the assay with Mus musculus [3], in the assay with BMDM [5], with Mus musculus [6], in the assay on Mus musculus [7] and in the assay on Mus musculus [8] was Active. Moreover, the result in the assay with BMDM [10], in the assay with BMDM [11] and in the assay on BMDM [15] was Active. Moreover, the outcome in the assay with BMDM [2], in the assay with RAW264.7 [4] and in the assay with Mus musculus [13] was inactive. Besides, the Activity in assay [9] came to 156 pg/mL. The inhibition result in the assay on RAW264.7 [12] was “inactive”. Further, the “fold change (FC)” value in assay [14] is reported as 5.
